# Measurements: ChEMBL document CHEMBL3399923, “Design and synthesis of new bioisosteres of spirooxindoles (MI-63/219) as anti-breast cancer agents” (Bioorg Med Chem, 2015)
# pIC50: −log10 of the molar value. Active and inactive are the calls of the source. The calls are words filed in the database; no cut-off is given here.
# What was measured:
# HEK293 = assay: Cytotoxicity against human HEK293 cells after 48 hrs by MTT assay; type: cell-based; settings: HEK293, 48 h
# Outline: (§1)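 MTT viability screen for cytotoxicity across the breast cancer and normal kidney epithelial lines; IC50 reported in µM.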
# MDA-MB-231 = assay: Cytotoxicity against human MDA-MB-231 cells after 48 hrs by MTT assay; type: functional, cell-based; settings: MDA-MB-231, 48 h; outline: as §1
# Vero = assay: Cytotoxicity against African green monkey Vero cells after 48 hrs by MTT assay; type: cell-based; settings: Chlorocebus sabaeus; outline: as §1
# MCF7 [1] = assay: Cytotoxicity against human MCF7 cells after 48 hrs by MTT assay; type: functional, cell-based; settings: MCF7, 48 h; outline: as §1
# Homo sapiens [2] = species on record: Homo sapiens; assay: Increase in MDM2 mRNA expression in human primary breast adenocarcinoma cells at 2.5 to 7.5 uM by RT-PCR analysis; type: functional
# Outline: (§2)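 p53 and MDM2 mRNA were measured by real-time quantitative PCR in vehicle- versus compound-treated MCF-7 or primary breast cancer cells. Data are the mean of three separate experiments with SEM, compared with control.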
# Mus musculus [3] = assay: Antitumor activity against human MCF7 cells xenografted in nude mouse assessed as increase in p21 protein expression at 20 mg/kg, po administered for 14 days by Western blotting analysis; type: functional, organism-based; parameters: dose 20 mg/kg
# Homo sapiens [4] = species on record: Homo sapiens; assay: Increase in p21 protein expression in human primary breast adenocarcinoma cells assessed as reduction in Rb phosphorylation at 2.5 to 7.5 uM by immunoblotting analysis; type: functional
# Outline: (§3)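 Western blot of cell-cycle regulatory proteins (p21, cyclin D1, phospho-Rb) in MCF-7 or primary breast cancer cells. Densitometric quantitation is given as fold change versus control; mean with SEM, n = 3.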
# MCF7 [5] = assay: Increase in p53 mRNA expression in human MCF7 cells at 2.5 to 7.5 uM by RT-PCR analysis; type: functional, cell-based; outline: as §2
# Mus musculus [6] = assay: Antitumor activity against human MCF7 cells xenografted in nude mouse assessed as reduction in phosphorylated Rb level at 20 mg/kg, po administered for 14 days by Western blotting analysis; type: functional, organism-based; parameters: dose 20 mg/kg
# MCF7 [7] = assay: Increase in p21 mRNA expression in human MCF7 cells at 5 to 7.5 uM by RT-PCR analysis; type: functional, cell-based
# Outline: (§4)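 Real-time quantitative PCR of p21, cyclin D1, A1, B1 and E1 mRNA in treated MCF-7 cells. Mean with SEM, n = 3, compared with control.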
# MCF7 [8] = assay: Increase in p53 protein expression in human MCF7 cells; type: functional, cell-based
# MCF7 [9] = assay: Increase in MDM2 protein expression in human MCF7 cells; type: functional, cell-based
# Homo sapiens [10] = species on record: Homo sapiens; assay: Increase in MDM2 protein expression in human primary breast adenocarcinoma cells; type: functional
# MCF7 [11] = assay: Increase in p21 protein expression in human MCF7 cells at 7.5 uM by immunoblotting analysis relative to control; type: functional; outline: as §3
# MCF7 [12] = assay: Cell cycle arrest at G1/S phase in human MCF7 cells assessed as reduction in cyclin D1 mRNA expression at 2.5 to 7.5 uM after 48 hrs by RT-PCR analysis; type: functional, cell-based; outline: as §4
# Mus musculus [13] = assay: Toxicity in nude mouse xenografted with human MCF7 cells assessed as change in spleen at 20 mg/kg, po administered for 14 days by histomorphology relative to vehicle-treated control; type: organism-based; parameters: dose 20 mg/kg, route oral; settings: in vivo, 336 h
# Outline: (§5)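 MCF-7 xenograft tumors were induced in athymic nude mice and dosed at 20 mg/kg body weight/day for 14 days, alongside a vehicle-treated group. Tumor volume, average tumor size and body weight were tracked. Liver, lungs, spleen, uterus and kidney were examined histomorphologically against vehicle.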
# Mus musculus [14] = assay: Toxicity in nude mouse xenografted with human MCF7 cells assessed as change in body weight at 20 mg/kg, po administered for 14 days relative to vehicle-treated control; type: organism-based; parameters: dose 20 mg/kg, route oral; settings: in vivo, 336 h; outline: as §5
# MCF7 [15] = assay: Increase in p21 protein expression in human MCF7 cells assessed as reduction in Rb phosphorylation at 2.5 to 7.5 uM by immunoblotting analysis; type: functional, cell-based; outline: as §3
# Mus musculus [16] = assay: Antitumor activity against human MCF7 cells xenografted in nude mouse assessed as reduction in cyclin D1 protein expression at 20 mg/kg, po administered for 14 days by Western blotting analysis; type: functional, organism-based; parameters: dose 20 mg/kg
# [17] = Increase in p21 protein expression in human primary breast adenocarcinoma cells at 7.5 uM by immunoblotting analysis relative to control; type: functional; outline: as §3
# MCF7 [18] = assay: Increase in p21 protein expression in human MCF7 cells assessed as reduction in cyclin D1 expression at 2.5 to 7.5 uM by immunoblotting analysis; type: functional, cell-based; outline: as §3
# Mus musculus [19] = assay: Toxicity in nude mouse xenografted with human MCF7 cells assessed as change in kidney at 20 mg/kg, po administered for 14 days by histomorphology relative to vehicle-treated control; type: organism-based; parameters: dose 20 mg/kg, route oral; settings: in vivo, 336 h; outline: as §5
# MCF7 [20] = assay: Antitumor activity against human MCF7 cells xenografted in nude mouse assessed as reduction in tumor volume at 20 mg/kg, po administered for 14 days relative to vehicle-treated control; type: functional; parameters: scale not given: the % may be the effect or the level left; outline: as §5
# Homo sapiens [21] = species on record: Homo sapiens; assay: Increase in p21 protein expression in human primary breast adenocarcinoma cells assessed as reduction in cyclin D1 expression at 2.5 to 7.5 uM by immunoblotting analysis; type: functional; outline: as §3
# MCF7 [22] = assay: Cell cycle arrest at G1/S phase in human MCF7 cells assessed as reduction in cyclin A1 mRNA expression at 2.5 to 7.5 uM after 48 hrs by RT-PCR analysis; type: functional, cell-based; outline: as §4
# [23] = Cell cycle arrest in human primary breast adenocarcinoma cells assessed as accumulation at G1 phase at 7.5 uM after 48 hrs by propidium iodide staining-based flow cytometry (reference value: 60%); type: functional
# Outline: (§6)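 Cells were exposed to 7.5µM, then stained with propidium iodide and analysed by flow cytometry for the percentage of cells in each cell-cycle phase. Mean with SEM is from three independent experiments, compared with control.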
# MCF7 [24] = assay: Cell cycle arrest at G2/M phase in human MCF7 cells assessed as reduction in cyclin B1 mRNA expression at 2.5 to 7.5 uM after 48 hrs by RT-PCR analysis; type: functional, cell-based; outline: as §4
# Homo sapiens [25] = species on record: Homo sapiens; assay: Increase in p53 protein expression in human primary breast adenocarcinoma cells; type: functional
# MCF7 [26] = assay: Increase in MDM2 mRNA expression in human MCF7 cells at 2.5 to 7.5 uM by RT-PCR analysis; type: functional, cell-based; outline: as §2
# MCF7 [27] = assay: Cell cycle arrest at G1/S phase in human MCF7 cells assessed as reduction in cyclin E1 mRNA expression at 2.5 to 7.5 uM after 48 hrs by RT-PCR analysis; type: functional, cell-based; outline: as §4
# Homo sapiens [28] = species on record: Homo sapiens; assay: Increase in p53 mRNA expression in human primary breast adenocarcinoma cells at 2.5 to 7.5 uM by RT-PCR analysis; type: functional; outline: as §2
# MCF7 [29] = assay: Cell cycle arrest in human MCF7 cells assessed as accumulation at G1 phase at 7.5 uM after 48 hrs by propidium iodide staining-based flow cytometry (reference value: 60%); type: functional; outline: as §6
# Mus musculus [30] = assay: Toxicity in nude mouse xenografted with human MCF7 cells assessed as change in liver at 20 mg/kg, po administered for 14 days by histomorphology relative to vehicle-treated control; type: organism-based; parameters: dose 20 mg/kg, route oral; settings: in vivo, 336 h; outline: as §5
# Mus musculus [31] = assay: Toxicity in nude mouse xenografted with human MCF7 cells assessed as change in lungs at 20 mg/kg, po administered for 14 days by histomorphology relative to vehicle-treated control; type: organism-based; parameters: dose 20 mg/kg, route oral; settings: in vivo, 336 h; outline: as §5
# Mus musculus [32] = assay: Toxicity in nude mouse xenografted with human MCF7 cells assessed as change in uterus at 20 mg/kg, po administered for 14 days by histomorphology relative to vehicle-treated control; type: organism-based; parameters: dose 20 mg/kg, route oral; settings: in vivo, 336 h; outline: as §5
# MCF7 [33] = assay: Increase in p53 […] in human MCF7 cells assessed as increase in p21 promoter activity after 18 hrs by luciferase reporter gene assay; type: functional, cell-based
# MCF7 [34] = assay: Antitumor activity against human MCF7 cells xenografted in nude mouse assessed as reduction in tumor size at 20 mg/kg, po administered for 14 days relative to vehicle-treated control; type: functional; parameters: scale not given: the % may be the effect or the level left; outline: as §5
structure (smiles),measurement,setting,value
O=C(c1ccc([N+](=O)[O-])cc1)C1[C@H](c2ccccc2)[C@@H](c2ccccc2)NC12C(=O)Nc1ccccc12 (some centres undefined),pIC50,HEK293,4.67
same,pIC50,MDA-MB-231,4.53
same,pIC50,Vero,< 4.30
same,pIC50,MCF7 [1],4.81
CC(CN(C)C)Oc1ccc(C(=O)C2[C@H](c3ccccc3)[C@@H](c3ccccc3)NC23C(=O)Nc2ccccc23)cc1 (some centres undefined),pIC50,HEK293,< 4.30
same,pIC50,MDA-MB-231,< 4.30
same,pIC50,Vero,< 4.30
same,pIC50,MCF7 [1],4.69
O=C(c1ccc(OCCN2CCCCC2)cc1)C1[C@H](c2ccccc2)[C@@H](c2ccccc2)NC12C(=O)Nc1ccc([N+](=O)[O-])cc12 (some centres undefined),pIC50,HEK293,4.73
same,pIC50,MDA-MB-231,4.87
same,pIC50,Vero,4.65
same,pIC50,MCF7 [1],4.82
CCN1C(=O)C2(N[C@H](c3ccccc3)[C@@H](c3ccccc3)C2C(=O)c2ccc(OCCN3CCOCC3)cc2)c2ccccc21 (some centres undefined),pIC50,HEK293,< 4.30
same,pIC50,MDA-MB-231,< 4.30
same,pIC50,Vero,< 4.30
same,pIC50,MCF7 [1],< 4.30
O=C(c1ccc(OCCN2CCOCC2)cc1)C1[C@H](c2ccccc2)[C@@H](c2ccccc2)NC12C(=O)Nc1ccc([N+](=O)[O-])cc12 (some centres undefined),pIC50,HEK293,4.34
same,pIC50,MDA-MB-231,< 4.30
same,pIC50,Vero,< 4.30
same,pIC50,MCF7 [1],4.61
O=C(c1ccc(OCCN2CCOCC2)cc1)C1[C@H](c2ccccc2)[C@@H](c2ccccc2)NC12C(=O)Nc1ccccc12 (some centres undefined),pIC50,HEK293,< 4.30
same,pIC50,MDA-MB-231,< 4.30
same,pIC50,Vero,< 4.30
same,pIC50,MCF7 [1],< 4.30
O=C(c1ccc(OCCN2CCCCC2)cc1)C1[C@H](c2ccccc2)[C@@H](c2ccccc2)NC12C(=O)Nc1ccc(Cl)cc12 (some centres undefined),Activity,Homo sapiens [2],Active
same,Activity,Mus musculus [3],Active
same,pIC50,HEK293,< 4.30
same,Activity,Homo sapiens [4],Active
same,pIC50,MDA-MB-231,5.43
same,Activity,MCF7 [5],Active
same,Activity,Mus musculus [6],Active
same,Activity,MCF7 [7],Active
same,Activity,MCF7 [8],Active
same,Activity,MCF7 [9],Active
same,pIC50,Vero,< 4.30
same,Activity,Homo sapiens [10],Active
same,Ratio,MCF7 [11],2.5
same,Activity,MCF7 [12],Active
same,Activity,Mus musculus [13],Non-toxic
same,Activity,Mus musculus [14],Non-toxic
same,Activity,MCF7 [15],Active
same,Activity,Mus musculus [16],Active
same,Ratio,[17],2.5
same,Activity,MCF7 [18],Active
same,Activity,Mus musculus [19],Non-toxic
same,Activity,MCF7 [20],66%
same,Activity,Homo sapiens [21],Active
same,Activity,MCF7 [22],Active
same,Activity,[23],90%
same,Activity,MCF7 [24],inactive
same,Activity,Homo sapiens [25],Active
same,Activity,MCF7 [26],Active
same,Activity,MCF7 [27],Active
same,Activity,Homo sapiens [28],Active
same,Activity,MCF7 [29],90%
same,Activity,Mus musculus [30],Non-toxic
same,Activity,Mus musculus [31],Non-toxic
same,Activity,Mus musculus [32],Non-toxic
same,pIC50,MCF7 [1],5.19
same,Activity,MCF7 [33],Dose-dependent effect
same,Activity,MCF7 [34],66%
COc1ccc(C2=N[C@@H](c3ccc(Cl)cc3)[C@@H](c3ccc(Cl)cc3)N2C(=O)N2CCNC(=O)C2)c(OC(C)C)c1 [NUTLIN-3],pIC50,HEK293,< 4.30
same,pIC50,MDA-MB-231,4.63
same,pIC50,Vero,< 4.30
same,pIC50,MCF7 [1],4.94
O=C(c1ccccc1)C1[C@H](c2ccc(O)cc2)[C@@H](c2ccccc2)NC12C(=O)Nc1ccccc12 (some centres undefined),pIC50,HEK293,< 4.30
same,pIC50,MDA-MB-231,4.43
same,pIC50,Vero,< 4.30
same,pIC50,MCF7 [1],4.44
